Fewer inactive variants are shown than the library holds.
B1: tRNA (parent)
chain: GUUCCGUUGGCGUAAUGGUAACGCGUCUCCCUCCUAAGGAGAAGACUGCGGGUUCGAGUCCCGUACGGAACG

Variants of: B1
Assay: yeast fitness relative to wild type (ratio to wild type); higher = fitter; tRNA-Arg(CCU), competitive growth, 37 C, YPD
Method in brief: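 For this measurement, the tRNA-Arg(CCU) gene was varied by chemical synthesis at a 3% per-site mutation rate across 69 sites, and each variant was placed at the native genomic locus in Saccharomyces cerevisiae. The pooled strains went through a 24-hour competition in YPD at 37°C in six parallel replicates, with amplicons from start and end populations read by 100-nucleotide paired-end sequencing. Darwinian fitness relative to wild type followed from the change in each genotype's frequency. Genotypes needed ≥ 100 starting reads, and estimates < 0.5 were set to 0.5.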
In the case of GUUCCAUUGGCGUAAUGGUAACGCGUCUCCCUCCUUAGGAGAAGACUGCGGGUUCGAGUCGCGUACGGAACG, the yeast fitness is reported as 0.646.
GUUCCAUUGGCGUAAUGGUAACGCGUCUCCCUCCUAAGGAGGAGACUGCCGGUUCGAGUCCCGUACGGAACG gave a yeast fitness of 0.62.
Variant GUUCCAUUGGCGUAAUGGUAGCGCGUCUCCCUCCUAAGGAGAAGACUGCGGGUUUAAGUCCCGUACGGAACG has a yeast fitness of no more than 0.5.
Work on GUUCCAUUGGCGUAAUGGUAACGCGUCUCCCUCCUACGGAGAAGACUGCGGGUUCGAGUCCCGUCCGGACCG yielded a yeast fitness of no more than 0.5.
GUUCCAUUGGCGUAAUGGUAACGCGUCUCCCUCCUAAGGAGAAGGCUGCGGGUUCGAGUCCCGUUCGGAACG gave a yeast fitness of 0.771.
Work on GUUCCAUUGGAGUAAUGGUAACGCGUGUCCCUCCAAAGGAGAUGACUGCGGGUCCGAGUCCCGUGCGGAACG yielded a yeast fitness of no more than 0.5.
In the case of GUUCCAUUGGCGUAAUGGUAACGCGUCUCCCUCCUAUGGAGAAGACUGCGGGUUCAAGUCCCGUCCGGAACG, the yeast fitness is reported as 0.56.
GUUCCAUUGGAGUAAUGGUAACGCGUCUCCCUCCUCAGGAGAAGACUGCGGGUUCGAGUCGAGUACGGCACG gave a yeast fitness of no more than 0.5.
Work on GUUCCAUUGGCGUAAUGGUAACGCGUCUCCCUCCUAAGGGGAAAACUGCGGGUUCGAGUCCCGUACGGAACG yielded a yeast fitness of 0.614.
For GUUCCAUUGGCGUAAUGGUAACGCGUCUCCCUCCUAAGGAGUAGACUGCGGGUUCGAAUCCCGUACGGAACG, the yeast fitness was 0.634.
In the case of GUUCCAUUGGCGUAAUGGUAACGCGUCUCCCUCCUAAGGCGAAGACUGCGGGUUCGAGUCCCGUACGGAACG, the yeast fitness is reported as 0.967.
In the case of GUUCCAUUGGCGUAAUGGUAACGCGUCUCCCUCCUAAGGAGAGGACUGCGGGUUCGAGCCCCGUACGGAACG, the yeast fitness is reported as 0.595.
With GUUCCAUUGGAGUCAUGGCAACGCGUCUCCCACCCAAGGAGCAGACUGCGGGUUCGAGUCCCGUACGGAACG the yeast fitness was no more than 0.5.
Variant GUUCCAUUGGCGUAAUGGUAACGCGUCUCCCUCCUAAGGAGAUGACUGCGGGUUCGAGUCCCGUACGGAACG has a yeast fitness of 0.747.
Work on GUUCCAUUGGCGUAAUGGUAACGCGUCUCCCUCCUAAGGAGACGACUGCGGGUUCGAGUCCCGUACGGAACG yielded a yeast fitness of 0.779.
With GUUCCAUUGGCGUAAUGGUAACGCGUCUCCCUCCUAAGGAGAAGUCUGCGGGUUCGAGUCCCGUACGGUACG the yeast fitness was 0.826.
In the case of GUUCCAUUGGCGUAAUGGUAACGCGUCUCCCUCCUAAGGUGAAGACUGCGGGUUCCAGUCCCGUACGGAACG, the yeast fitness is reported as no more than 0.5.
Work on GUUCCAUUGGCGUAAUGGUAACGCGUCUCCCUCCUAAGGAGAAGCCUGCGGGUUCGAGUCCCGUACGGAUCG yielded a yeast fitness of no more than 0.5.
Variant GUUCCAUUGGCGUAAUGGUAACGCGUCUCCCUCCUAAGGAGAAGUCUGUGGGUUCGAGUCCCGUACGGAACG has a yeast fitness of 0.564.
Work on GUUCCAUUGGCGUAAUGGUAUCGCGUCUCCCUCCUAAGGAGAAGACUGCGGGUUCGAGUCCCGUACGGAACG yielded a yeast fitness of 0.659.
Variant GUUCCAUUGGCGUAAUGGUAACGCGUCUCCCUCCUAGGGAGAAGACUGCGGGUUCGAGUCCCGUACGAGACG has a yeast fitness of 0.545.
GUUCCAUUGGCGUAAUGGUAACGCGUCUCCCUCCUAAGGAGAAGACUGCGGGUUCGAGUCCCGUACGGAGCG showed a yeast fitness of 0.928.
Work on GUUCCAUUGGCGUAAUGGUAACGCGUCUCCCUCCUAAGGAGAAGACUGCGGGUUCGAGUCCCGUACGGAUCG yielded a yeast fitness of 0.958.
GUUCCAUUGGCGUAAUGGUAACGCGUCUCCCUCCUAAGGAGAAGACUGCGGGUUCGAGUCCCGUACGGACCG gave a yeast fitness of 0.863.
GUUCCAUUGGCGUAAUGGUAUCGCGUCUCCCUUCUAAGGAGAAGACUGCGGGUUCGAGUCCCGUACGGAACG showed a yeast fitness of 0.525.
Work on GUUCCAUUGGCGUAAUGGUAACGCGUCUCCCUCCUAAGGGAGAGACUGCGGGUUCGAGUCCCGUACGGAACG yielded a yeast fitness of no more than 0.5.
For GUUCCAUUGGCGUAAUGGUAACGCGUCUCCCUCCUUAGGAGAAGACUGCGGGUUCAAGUCCCGUAUGGAACG, the yeast fitness was no more than 0.5.
Variant GUUCCAUUGGCGUAAUGGUAACGCGUCUCCCUCCUAAGGUGACGACUGCGGGUUCGAGUCCCGUACGGAACG has a yeast fitness of 0.766.
In the case of GUUCCAUUGGCGUAAUGGUAACGCGUCUCCCUCCUAAGGAGAAGUCUGCGGGUUCGCGUCCCGUACGGAACG, the yeast fitness is reported as no more than 0.5.
GUUCCAUUGGCGUAAUGGUAACGCGUCUCCCUCCUAAGGAGCAGACUGCGGGUUCGAGUCCAGUACGGAACG gave a yeast fitness of 0.97.
GUUCCAUUGGCGUAAUGGUAACGCGUCUCCCUCCUAAGGAGAGGACUGCGGGUUCGAGUCCCGUACGGUACG gave a yeast fitness of 0.716.
With GUUCCAUUGGCGUAAUGGUAACGCGUCUCCCUCCUAAGGAGAAGACUGCGGGUUCGAGUCCCGUUCGGAACG the yeast fitness was 0.925.
In the case of GUUCCAUUGGCGUAAUGGUAACGCGUCUCCCUCCUAAGGAGAAGACUGCGGGUUCGAGUCCCGUGCGGAACG, the yeast fitness is reported as 0.88.
GUUCCAUUGGCGUAAUGGUAACGCGUCUCCCUCCUAAGGAGCAGACUACGGGUUCGAGUCCUGUACGGAACG showed a yeast fitness of 0.698.
In the case of GUUCCAUUGGCGUAAUGGUAACGCGUCUCCCUCCUUAGGAGAAGACUGCGGGUUCGAGUCCCGUACGGAACG, the yeast fitness is reported as 0.604.
GUUCCAUUGGCGUAAUGGUAACGCGUCUCCCUCCUGAGGAGAAGACUGCGGGUUCGAGUCCCGUACGGAACG showed a yeast fitness of 0.89.
With GUUCCAUUGGCGUAAUGGUAGCGCGUCUCCCCCCUAAGGAGAAGACUGCGGGUUCGAGGCCCGUAUGGACCG the yeast fitness was no more than 0.5.
GUUCCAUUGGCGUAAUGGUAACGCGUCUCCCUCCUACGGAGCAGACUGCGGGUUCGAGUCCCGUACGGCACG showed a yeast fitness of no more than 0.5.
GUUCCAUUGGCGUAAUGGUAUCGCGUCUCCCUUCUAAGGAGAAGACUGCGGGUUCGUGCCCCGUACGGAACG showed a yeast fitness of no more than 0.5.
GUUCCAUUGGCGUAAUGGUAACGCGUCUCCCUCCUAAGGAGAUGACUGCGGGCUCGCGUCCCGUUCGGAACG showed a yeast fitness of no more than 0.5.
Variant GUUCCAUUGGCGUAAUGGUAACGCGUCUCCCUCCUAUGGAGAAGACUGCGGGUUCGAGUCCCGUACGGAACG has a yeast fitness of 0.64.
With GUUCCAUUGGCGUAAUGGUAACGCGUCUCCCUCCUAGGGAGAAGACUGCGCGUUCGAGUCUCGUACGGAACG the yeast fitness was 0.528.
In the case of GUUCCAUUGGCGUAAUGGUAACGCGUCUCCCUCCUAGGGAGAAGACUGCGGGGUCGAGUCCCGUACGGAACG, the yeast fitness is reported as no more than 0.5.
For GUUCCAUUGGCGUAAUGGUAACGCGUCUCCCUCCUAAGGUGAAGACUGCGGGUUCGAGUCCCGUACGGCACG, the yeast fitness was 0.581.
GUUCCAUUGGAGUAAUGGUAACGGGUCUCCCUCCUAAGGAGUAGACUGCGGGUUCGAGUCCCGUACGGAACG showed a yeast fitness of no more than 0.5.
Variant GUUCCAUUGGAGUAAUGGUAACGCGUCUCCCUCCUAAGGAGAAGUCUGCGGGUUCGAGGCCCGUACGGAACG has a yeast fitness of no more than 0.5.
GUUCCAUUGGCGUAAUGGUAACGCGUCUCCCUCCUUAGGGGAAUACUGCGGGUCCGAGUCCCGUACGGAACG showed a yeast fitness of no more than 0.5.
With GUUCCAUUGGCGUAAUGGUAACGCGUCUCCCUCCUAAGGAGAAGACUGCGGGUUCGUGUCCCGUCCGGACCG the yeast fitness was 0.534.
For GUUCCAUUGGAGUCAUGGCAACACGUCUCCCACCUAAGGAGCAGACUGCGGGUUCGAGUCCCGUACGGAACG, the yeast fitness was 0.532.
In the case of GUUCCAUUGGCGUAAUGGUAACGCGUCUCCCUCCUAAGGAGAAGCGUGCGGGUUCGAGUCCCGUACGGAACG, the yeast fitness is reported as 0.617.
GUUCCAUUGGCGUAAUGGUAACGCGUCUCCCUCCUAUGGAGAAGACUGCGGGUUCGAGUCCGGUACGGAACG showed a yeast fitness of no more than 0.5.
In the case of GUUCCAUUGGAGUAAUGGUAACGCGUCUCCCUCCUAAGGGGAAGACUGCGGGUUCCAGUCGCGUACGGAUCG, the yeast fitness is reported as no more than 0.5.
Variant GUUCCAUUGGCGUAAUGGUAACGCGUCUCCCUCCUAAGGAGAAGUCUGCGGGUUCGAGUCCCGUACGGAACG has a yeast fitness of 0.942.
Variant GUUCCAUUGGCGUAAUGGUAACGCGUCUCCCUCCUAAGGGGAAGUCUGCGGGUUCAAGUCCCGUACGGAACG has a yeast fitness of no more than 0.5.
GUUCCAUUGGCGUAAUGGUAACGCGUCUCCCUCCUAAGGAGAAGUCUGCGAGUUCGAGUCCCGUACGGAACG showed a yeast fitness of no more than 0.5.
With GUUCCAUUGGCGUAAUGGUAGCGCGUCUCCCUCCUAAGGAGAAGACUGCGGGUUCGACCCCCGUACGGAACG the yeast fitness was 0.661.
GUUCCAUUGGCGUAAUGGUAACGCGUCUCCCUCCUGAGGAGAAGACUGCGGGUUCGAGUGCCGUAUGGAACG showed a yeast fitness of no more than 0.5.
Work on GUUCCAUUGGCGUAAUGGUAACGCGUCUCCCUCCUAAGGAGGAGACUGCGGGUUCGAGUCCCGCACGGAACG yielded a yeast fitness of 0.629.
Variant GUUCCAUUGGCGUAAUGGUAGCGCGUCUCCCUCCCAAGGAGAAGACUGCGGGUUCGAGUCCCGUACGGACCG has a yeast fitness of no more than 0.5.
For GUUCCAUUGGCGUAAUGGUAACGCGUCUCCCUCCUAAGGAGAAGACUGCGGGUUCGCGUCCCAUCCGGACCG, the yeast fitness was no more than 0.5.
For GUUCCAUUGGCGUAAUGGUAGCGCGUCUCCCUCCUAAGGAGAAGAAUGCGGGUCCGAGUCCCGUACGGAACG, the yeast fitness was no more than 0.5.
In the case of GUUCCAUUGGCGUAAUGGUAACGCGUCUCCCUCCUUAGGAGAAGACUGCGGGUUCGAGUCCCGUAUAGAACG, the yeast fitness is reported as no more than 0.5.
For GUUCCAUUGGAGUAGUGGUAACGCGUCUCCCUCCUAAGGAGAAGACUGGGCGUUCGAGUCCCGUACGAAACG, the yeast fitness was no more than 0.5.
In the case of GUUCCAUUGGCGUAAUGGUAACGCGUCUCCCUCCUGAGGAGAAGACUACGGGUUCGAGUCCCGUACGGAACG, the yeast fitness is reported as 0.59.
Work on GUUCCAUUGGCGUAAUGGUAACGCGUCUCCCUCCUAAGGAGAUGAAUGCGGGUUCGAGUCCCGUACGGAACG yielded a yeast fitness of 0.649.
Variant GUUCCAUUGGCGUAAUGGUAACGCGUCUCCCUCCUAAGGAGAAGACUGCGGGUUCGCAUCCCGUACGGAACG has a yeast fitness of no more than 0.5.
For GUUCCAUUGGCGUAAUGGUAACGCGUCUCCCUCCUAAGGGGGAGACUGCGGGUUCGAGUCCCGUACGGAACG, the yeast fitness was 0.554.
GUUCCAUUGGCGUAAUGGUAACGCGUCUCCCUCCUAAGGAGAAGGCUGCGGGUUCGAGUCCCGUACGGCACG showed a yeast fitness of 0.748.
In the case of GUUCCAUUGGCGUAAUGGUAACGCGUCUCCCUCCUAAGGAGAAGGCUGCGGGUUCGAGUCCCGUACGGACCG, the yeast fitness is reported as 0.856.
Work on GUUCCAUUGGCGUAAUGGUAACGCGUCUCCCUCCUAAGGAGAAGACUGCGGGUUCGAGUCCCGUCCGGAUCG yielded a yeast fitness of 0.712.
In the case of GUUCCAUUGGCGUAAUGGUAACGCGUCUCCCUCCUGAGGAGAAGCCUGCGGGUUCGAGUCCCGUACGGAACG, the yeast fitness is reported as 0.751.
Work on GUUCCAUUGGCGUAAUGGUAACGCGUCUCCCUCCUAAGGAGAAGCGUGCGGGUUCGAGUCCCGUAUGGAACG yielded a yeast fitness of no more than 0.5.
For GUUCCAUUGGCGUAAUGGUAACGCGUCUCCCUCCUAUGGAGAAGACUGCGGGUUGGAGUCCCGUAUGGAACG, the yeast fitness was no more than 0.5.
Work on GUUCCAUUGGAGUAAUGGUAACGCGUCUCCCUCCUAAGGAGAAGACUGCGGGUUCGAGUCCCGUACGGAACG yielded a yeast fitness of 0.639.
In the case of GUUCCAUUGGCGUAAUGGUAUCGCGUCUCCCUCCUAAGGAGAAGUCUCCGGGUUCGCGUCCCGUACUGAACG, the yeast fitness is reported as no more than 0.5.
